In the library only some 0.74% were active in any assay of this set; here they are far more common.
ASAP1 GAP inh = ASAP1 ArfGAP inhibition; ASAP1-stimulated ARF1 GTP hydrolysis, GDP FP detection; inhibition, % at 16.5 µM; hit rate 0.19% among 360,000; AID 624377; in the data active means inhibition above about 25%;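 further: 0% = vehicle with enzyme and substrate and 100% = no enzyme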
DDE Tn6 FP inh = DD(E)-Tn6 binding inhibition, primary FP screen. P02675. Fibrin DD(E) TRITC-Tn6 fluorescence polarization displacement. inhibition, % at 8.3 µM. hit rate 0.21% among 370,000. AID 720509;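 active means inhibition above a per-campaign cutoff: mean of compounds within control limits plus 3 SD, cut at about 15% in these data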;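 further: 0% = median of all compound wells on the plate and 100% = blocking peptide control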
Target sequence (P02675 whole entry, looked up): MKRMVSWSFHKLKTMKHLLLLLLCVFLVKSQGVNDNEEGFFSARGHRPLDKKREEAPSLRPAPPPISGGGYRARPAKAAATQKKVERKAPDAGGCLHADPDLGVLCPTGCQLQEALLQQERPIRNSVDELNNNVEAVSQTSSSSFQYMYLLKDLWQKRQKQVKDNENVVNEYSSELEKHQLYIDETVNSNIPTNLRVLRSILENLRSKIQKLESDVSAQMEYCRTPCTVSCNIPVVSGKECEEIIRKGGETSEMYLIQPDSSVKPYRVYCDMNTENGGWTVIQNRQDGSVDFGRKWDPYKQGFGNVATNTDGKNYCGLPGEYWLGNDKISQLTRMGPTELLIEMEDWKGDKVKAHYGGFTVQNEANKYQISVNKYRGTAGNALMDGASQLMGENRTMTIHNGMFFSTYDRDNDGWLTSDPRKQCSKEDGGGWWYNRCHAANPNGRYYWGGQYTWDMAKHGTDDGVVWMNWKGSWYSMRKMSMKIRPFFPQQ
ARFGAP1 inhibitor = inhibitors of rat ARFGAP1; Q62848; Arfgap1-stimulated ARF1 GTP hydrolysis, GDP FP detection; inhibition, % at 16.5 µM; hit rate 0.26% among 360,000; AID 651572;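 active means inhibition above a per-plate limit, mean inhibition of low control wells plus 3 SD, cut at about 25% in these data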;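 further: 0% = DMSO wells with enzyme and 100% = wells lacking Arfgap1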
Target sequence (Q62848 1-136 limits assumed): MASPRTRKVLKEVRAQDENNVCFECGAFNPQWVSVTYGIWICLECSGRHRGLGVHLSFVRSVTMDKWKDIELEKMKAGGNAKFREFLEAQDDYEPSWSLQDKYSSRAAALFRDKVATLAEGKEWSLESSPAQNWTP
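Material: rat Arfgap1 catalytic domain, aa 1-136; also added: human ARF1(Δ1-17)-GTP substrate; compound dosing: one concentration, 16.5 µM, DMSO 1.26%; incubation: GTP hydrolysis reaction 2 h at 25 °C; measured by: Tracer-displacement fluorescence polarization with EDTA stop, 620/688 nm; evaluation: % inhibition from polarization; repeats: one replicate per compound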
DDE Tn7 FP inh = inhibitors of Tn7 peptide binding to human fibrin DD(E); P02675; FP displacement of FITC-Tn7 peptide from fibrin DD(E); 0% = median of compound wells per plate; inhibition, % at 8.3 µM; hit rate 0.13% among 370,000;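 active means inhibition above the mean of compounds falling within the control limits plus 3 SD of them, cut at about 14% in these data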;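 further: 0% = plate median of compound wells and 100% = 10 µM Aha-Tn7 peptide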
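System: human fibrin DD(E); quantity: Fibrin-DD(E) at 2 µM final; also added: fluorescent Tn7 probe at 0.1 µM; compound dosing: single nominal test concentration of 8.3 µM per compound; schedule: 10 min preincubation, 3 h with tracer, room temperature; detection: fluorescence polarization of the labelled Tn7 tracer; repeats: one replicate per compound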
ARFGAP1 confirm = rat ARFGAP1 inhibition, confirmed; shares compounds with ARFGAP1 inhibitor; ARFGAP1-stimulated ARF1 GTP hydrolysis, GDP tracer FP; inhibition, % at 16.5 µM; hit rate 30% among 890; AID 651608;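 active means average inhibition over triplicates above the hit cutoff set in the earlier primary screen, cut at about 25% in these data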;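 further: 0% = Arfgap1 plus ARF1-GTP with DMSO and 100% = wells lacking Arfgap1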
* marks the source's active call; other numbers are inactive results; . = no result shown.

SMILES	ASAP1 GAP inh	DDE Tn6 FP inh	ARFGAP1 inhibitor	DDE Tn7 FP inh	ARFGAP1 confirm
Cc1ccc(NC(=O)NNC(=O)COc2ccc([N+](=O)[O-])cc2)cc1C	21	0	32*	5	34*
O=c1cc(Nc2ccc3c(c2)OCCO3)[nH]c(=O)n1Cc1ccc(F)cc1	-4	1	27*	-2	-2
CCCCOCC1CN(CCCC)S(=O)(=O)c2c(cccc2Sc2ccc(SC)cc2)O1 (centres undefined)	-2	-8	7	-1	.
COc1ccc(/C=N/NC(=O)c2cccc(NC(C)=O)c2)c(OC)c1	6	-2	0	1	.
CC(=O)Nc1ccc(NC(=O)c2cc(=O)c3cc(C)c(C)cc3o2)cc1	10	-10	29*	-7	17
Oc1ccc2ccccc2c1CNc1ccc2ccccc2c1	19	0	30*	-1	11
S=C1NCN(CC2CC2)CN1	5	3	2	-2	.
CCOC(=O)c1c(NC(=O)c2ccc(S(=O)(=O)N(C)CC3CCCO3)cc2)sc2c1CCN(C)C2 (centres undefined)	13	-2	4	6	.
O=C(c1ccncc1)N1CCN(S(=O)(=O)c2cccc(Cl)c2)CC1	-7	7	27*	3	0
O=C(O)CCC(=O)Nc1cccc(C(=O)Nc2cccc(Cl)c2)c1	4	-6	63*	3	0
CCCCCCCCN1C(=O)[C@@H](CC(=O)NCCC(C)C)C[C@@]2(C(=O)OC)C1=C[C@H](C1CCCC1)O[C@@H]2C	1	4	5	3	.
Cc1ccc(NC(=O)CSc2nnc(CNC(=O)C34CC5CC(CC(C5)C3)C4)n2-c2ccc(F)cc2)cc1	-2	2	29*	-5	4
CC(C)(C)c1cc[n+](-c2nc([O-])sc2C=O)cc1	-3	1	27*	3	0
CN(Cc1ccccc1)C(=O)CN1CCN(S(=O)(=O)c2ccccc2F)CC1	-2	2	36*	1	5
COc1ccc([N+](=O)[O-])cc1NC(=O)c1ccc(N2C(=O)CCC2=O)cc1	-1	-4	12	-2	.
O=C(N/N=C/c1ccc(-c2ccc([N+](=O)[O-])cc2)o1)c1cccnc1	-11	-4	11	1	.
O=C(N/N=C/c1cc(Br)ccc1O)c1ccncc1	1	-2	9	-7	.
C=CCOc1ccc(/C=C/C(=O)Nc2ccc(C(=O)NC)cc2)cc1	19	0	29*	-5	37*
CCCCCCCCN1C(=O)[C@H](CC(=O)NCc2ccccc2)C[C@@]2(C(=O)OCC)CCC=C12	7	-6	28*	5	4
COc1ccc(C=NNC(=O)CCCC(=O)NN=Cc2ccc(OC)c(OC)c2)cc1OC	11	-4	1	-7	.
Brc1ccc(-c2noc3c2-c2nc(-c4ccccc4)sc2CC3)cc1	15	-1	27*	2	-1
O=S(=O)(CS(=O)(=O)c1ccc(Br)cc1)c1ccc(Br)cc1	5	1	10	7	.
Cc1ccccc1-c1ccc2c(c1)[C@@H]1C[C@H](N(C)C(=O)Nc3ccccc3)[C@H]([C@H](C)O)CN1CC2	-4	1	-2	-2	.
COc1cc(NC(=S)NC(C)=O)ccc1NC(=O)C(C)C	-1	-3	11	-4	.
O=C(Cn1c2ccc(F)cc2c2nc3n(c(=O)c21)CCS3)Nc1ccccc1C(F)(F)F	22	-4	30*	-6	42*
SMILES	ASAP1 GAP inh	DDE Tn6 FP inh	ARFGAP1 inhibitor	DDE Tn7 FP inh	ARFGAP1 confirm
CC1CCN(C(=O)c2ccc(N3C(=O)c4ccccc4C3=O)cc2)CC1	-6	2	0	6	.
Cc1ccc(S(=O)(=O)N2CCC(=O)N(CCOC(=O)Nc3ccc(C)c(C)c3)CC2)cc1	13	-5	35*	2	0
CC1CCN(C(=O)c2ncn3c2C(=O)N[C@H](C)C3)CC1	-3	-4	2	-5	.
COc1cc(/C=N/NC(=O)c2cccnc2)ccc1OS(=O)(=O)c1ccc(C)cc1	-8	-11	11	4	.
Clc1ccc(OCCN2CCOCC2)cc1Cl	2	-4	4	3	.
O=C(Nc1ccc(S(=O)(=O)N2CCOCC2)cc1)c1cc(-c2cc(Cl)ccc2O)n[nH]1	7	-34	41*	0	29*
COc1ccccc1N(C)S(=O)(=O)c1ccc(C(=O)OCC(=O)NCc2cccs2)cc1	2	-3	-6	6	.
Cc1c(C)n(-c2ccccc2)c2ncnc(NCCN(C)C)c12	11	-9	25*	-8	-4
C(=N\n1cnc2ccccc21)/c1cccnc1	-6	-12	25*	-3	8
COc1cc(/C=N/NC(=O)c2cc(-c3cccc(Br)c3)nc3ccccc23)cc(OC)c1O	6	-8	27*	6	7
O=S1(=O)CC(N2CCCC2)CN1Cc1cn(Cc2ccc(C(F)(F)F)cc2)nn1 (centres undefined)	6	0	3	1	.
C[C@H](c1ccccc1)N1C[C@@H](COCc2ccccc2)Oc2cccc(F)c2S1(=O)=O	13	5	8	2	.
C#CCN(C[C@H]1[C@H](OC(=O)NCCCCCC)[C@H](OC(=O)NCCCCCC)CN(C(=O)OC(C)C)N1C(=O)OC(C)C)S(=O)(=O)c1ccc(C)cc1	-2	2	5	4	.
OCCOCCNc1ncnc2sc(-c3ccccc3)cc12	3	2	36*	3	1
CCOc1ccccc1C(=O)N(CN1CCCC1=O)c1cccc(Cl)c1	13	-3	38*	-7	7
CCC(CC)c1nnc(NC(=O)c2cccc(S(=O)(=O)N3CCOCC3)c2)s1	-3	6	28*	7	-4
CCS(=O)(=O)NCc1ccc2c(c1)cc(C)n2C	-2	7	-5	1	.
O=C(Nc1ccc2c(c1)OCO2)OC1CC2CC1[C@H]1CCCCN1[C@H]2Cc1ccccc1 (some centres undefined)	.	-2	.	4	.
Cc1ccc(OCC(=O)Oc2cccc(C)c2)cc1	8	5	26*	1	-5
COC(=O)c1cccc(Nc2nc(-c3cccnc3)nc3ccccc23)c1	18	10	43*	2	53*
CC(C)(C)c1ccc(-c2cn(C[C@H](Cc3ccccc3)n3c(=O)c4ccccc4n3Cc3ccccc3)nn2)cc1	.	-1	.	3	.
CCCCOc1ccc(/C=C/C(=O)Nc2ccc(C(N)=O)cc2)cc1	13	-2	2	-6	.
Cc1cc(C)c(NS(=O)(=O)c2ccc(NC(=O)c3cccs3)cc2)c(C)c1	9	-7	9	0	.
C[C@@H]1CCCCO[C@H](CN(C)S(=O)(=O)c2cccs2)[C@H](C)CN([C@@H](C)CO)C(=O)c2cc(NC(=O)NC3CCCCC3)ccc2O1	-3	-5	25*	-5	4
COc1ccc(Cl)cc1-c1cc(C(=O)Nc2ccc(Br)cc2)[nH]n1	6	8	28*	-9	15
